Measurements published in ChEMBL document CHEMBL3232890, “Novel structural hybrids of pyrazolobenzothiazines with benzimidazoles as cholinesterase inhibitors” (Eur J Med Chem, 2014).
Counter-ions that a name gives are not always drawn.

What was measured:
[1] = Inhibition of electric eel AChE type VI-S using acetylthiocholine iodide as substrate preincubated with enzyme for 10 mins prior to substrate challenge for 15 mins by Ellman's method; design: species or system Electrophorus electricus
In short: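 Enzyme was EeAChE at 0.5 U/mg or equine BuChE at 3.4 U/mg, diluted in Tris-HCl with 0.1% BSA. Eight to ten serial dilutions were preincubated for 10 min at 25 °C, then incubated for 15 min at 25 °C, and read at 405 nm in triplicate. IC50 came from linear regression.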

Cholinesterase = Cholinesterase (Equus caballus, UniProt P81908); experiment: Inhibition of BuChE in equine serum using butyrylthiocholine chloride as substrate preincubated with enzyme for 10 mins prior to substrate challenge for 15 mins by Ellman's method
[2] = target: Cholinesterase (Equus caballus) (UniProt P81908); experiment: Inhibition of BuChE in equine serum using butyrylthiocholine chloride as substrate at 500 uM preincubated with enzyme for 10 mins prior to substrate challenge for 15 mins by Ellman's method
In short: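 The compound was added from DMSO (1% final) at 0.5 mM final. Enzyme and compound were preincubated for 10 min at 25 °C, then incubated for 15 min at 25 °C, and absorbance was read at 405 nm. Blanks lacked enzyme or substrate.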

Chain of Cholinesterase (P81908 whole entry): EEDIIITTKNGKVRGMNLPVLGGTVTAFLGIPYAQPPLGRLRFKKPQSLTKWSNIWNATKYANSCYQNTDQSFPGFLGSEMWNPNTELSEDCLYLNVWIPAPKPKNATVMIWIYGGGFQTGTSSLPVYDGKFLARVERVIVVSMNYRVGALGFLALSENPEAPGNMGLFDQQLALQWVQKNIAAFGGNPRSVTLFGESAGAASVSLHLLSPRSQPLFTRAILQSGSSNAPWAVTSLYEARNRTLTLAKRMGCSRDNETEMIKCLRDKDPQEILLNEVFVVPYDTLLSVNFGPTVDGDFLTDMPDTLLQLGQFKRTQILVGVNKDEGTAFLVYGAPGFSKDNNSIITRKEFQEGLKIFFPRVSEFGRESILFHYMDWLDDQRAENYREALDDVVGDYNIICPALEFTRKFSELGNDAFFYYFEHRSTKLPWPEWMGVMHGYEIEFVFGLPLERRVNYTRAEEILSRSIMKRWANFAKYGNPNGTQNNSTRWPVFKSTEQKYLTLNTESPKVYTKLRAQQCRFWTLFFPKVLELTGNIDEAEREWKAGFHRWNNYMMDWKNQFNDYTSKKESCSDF
Chain of Cholinesterase (Equus caballus) (P81908 whole entry): as above

SMILES: COc1cc2c(cc1OC)C(=O)C(CC1CCN(Cc3ccccc3)CC1)C2 (configuration not stated) [DONEPEZIL HYDROCHLORIDE]
- IC50 [1]: 0.032 µM

SMILES: CN(C)C(=O)Oc1cccc([N+](C)(C)C)c1 [NEOSTIGMINE]
- IC50 (Cholinesterase): 49.6 µM
- IC50 [1]: 22.2 µM

SMILES: Cc1c2c(nn1-c1ccc(-c3nc4cncnc4[nH]3)cc1)-c1ccccc1S(=O)(=O)N2C
- inhibition [2]: 35.5%
- IC50 [1]: 1.95 µM

SMILES: COc1ccc2[nH]c(-c3ccc(-n4nc5c(c4-c4ccccc4)N(C)S(=O)(=O)c4ccccc4-5)cc3)nc2c1
- inhibition [2]: 37.3%
- IC50 [1]: 7.13 µM

SMILES: CN1c2c(nn(-c3ccc(-c4nc5ccccc5o4)cc3)c2-c2ccccc2)-c2ccccc2S1(=O)=O
- inhibition [2]: 36.5%
- IC50 [1]: 0.054 µM

SMILES: Cc1cc2nc(-c3ccc(-n4nc5c(c4C)N(C)S(=O)(=O)c4ccccc4-5)cc3)[nH]c2cc1C
- IC50 (Cholinesterase): 0.273 µM
- IC50 [1]: 0.041 µM

SMILES: CN1c2c(nn(-c3ccc(-c4nc5cncnc5[nH]4)cc3)c2-c2ccccc2)-c2ccccc2S1(=O)=O
- IC50 (Cholinesterase): 1.33 µM
- IC50 [1]: 5.22 µM

SMILES: Cc1cc2nc(-c3ccc(-n4nc5c(c4-c4ccccc4)N(C)S(=O)(=O)c4ccccc4-5)cc3)[nH]c2cc1C
- inhibition [2]: 34.1%
- IC50 [1]: 3.82 µM

SMILES: CN1c2c(nn(-c3ccc(-c4nc5cc(Cl)ccc5[nH]4)cc3)c2-c2ccccc2)-c2ccccc2S1(=O)=O
- IC50 (Cholinesterase): 9.94 µM
- IC50 [1]: 3.02 µM

SMILES: Cc1c2c(nn1-c1ccc(-c3nc4cc([N+](=O)[O-])ccc4[nH]3)cc1)-c1ccccc1S(=O)(=O)N2C
- inhibition [2]: 38.5%
- IC50 [1]: 0.492 µM

SMILES: CCOC(=O)c1ccc2[nH]c(-c3ccc(-n4nc5c(c4-c4ccccc4)N(C)S(=O)(=O)c4ccccc4-5)cc3)nc2c1
- IC50 (Cholinesterase): 0.18 µM
- IC50 [1]: 0.013 µM

SMILES: CN1c2c(nn(-c3ccc(-c4nc5cc(Br)ccc5[nH]4)cc3)c2-c2ccccc2)-c2ccccc2S1(=O)=O
- IC50 (Cholinesterase): 3.23 µM
- IC50 [1]: 6.9 µM

SMILES: Cc1ccc2[nH]c(-c3ccc(-n4nc5c(c4-c4ccccc4)N(C)S(=O)(=O)c4ccccc4-5)cc3)nc2c1
- inhibition [2]: 31.8%
- IC50 [1]: 0.122 µM

SMILES: CCOC(=O)c1ccc2[nH]c(-c3ccc(-n4nc5c(c4C)N(C)S(=O)(=O)c4ccccc4-5)cc3)nc2c1
- inhibition [2]: 29.5%
- IC50 [1]: 0.993 µM

SMILES: Cc1c2c(nn1-c1ccc(-c3nc4cc(Br)ccc4[nH]3)cc1)-c1ccccc1S(=O)(=O)N2C
- IC50 (Cholinesterase): 0.049 µM
- IC50 [1]: 0.541 µM

SMILES: Cc1ccc2[nH]c(-c3ccc(-n4nc5c(c4C)N(C)S(=O)(=O)c4ccccc4-5)cc3)nc2c1
- IC50 (Cholinesterase): 0.041 µM
- IC50 [1]: 7.53 µM

SMILES: COc1ccc2[nH]c(-c3ccc(-n4nc5c(c4C)N(C)S(=O)(=O)c4ccccc4-5)cc3)nc2c1
- IC50 (Cholinesterase): 6.92 µM
- IC50 [1]: 1.14 µM

SMILES: Cc1c2c(nn1-c1ccc(-c3nc4cc(C(=O)O)ccc4[nH]3)cc1)-c1ccccc1S(=O)(=O)N2C
- IC50 (Cholinesterase): 0.026 µM
- IC50 [1]: 1.13 µM

SMILES: CN1c2c(nn(-c3ccc(-c4nc5ccccc5[nH]4)cc3)c2-c2ccccc2)-c2ccccc2S1(=O)=O
- IC50 (Cholinesterase): 0.043 µM
- IC50 [1]: 0.011 µM

SMILES: CN1c2c(nn(-c3ccc(-c4nc5cc([N+](=O)[O-])ccc5[nH]4)cc3)c2-c2ccccc2)-c2ccccc2S1(=O)=O
- inhibition [2]: 30.7%
- IC50 [1]: 7.94 µM

SMILES: Cc1c2c(nn1-c1ccc(-c3nc4ccccc4o3)cc1)-c1ccccc1S(=O)(=O)N2C
- IC50 (Cholinesterase): 0.017 µM
- IC50 [1]: 6.92 µM

SMILES: Cc1c2c(nn1-c1ccc(-c3nc4ccccc4[nH]3)cc1)-c1ccccc1S(=O)(=O)N2C
- IC50 (Cholinesterase): 0.043 µM
- IC50 [1]: 2.91 µM

SMILES: CN1c2c(nn(-c3ccc(-c4nc5cc(C(=O)O)ccc5[nH]4)cc3)c2-c2ccccc2)-c2ccccc2S1(=O)=O
- IC50 (Cholinesterase): 4.62 µM
- IC50 [1]: 6.11 µM

SMILES: Cc1c2c(nn1-c1ccc(-c3nc4cc(Cl)ccc4[nH]3)cc1)-c1ccccc1S(=O)(=O)N2C
- inhibition [2]: 38.7%
- IC50 [1]: 1.02 µM
